Activity calls are given as the source filed them.
How the values were obtained:
Assay type in all cases: functional, organism-based
MDA-MB-231 = assay: Antitumor activity against human MDA-MB-231 cells implanted intraperitoneally in mouse assessed as inhibition of tumor cell growth at 1.6 to 2.4 mg/kg, ip administered on day 1 to 4 measured on day 5 by hollow fiber assay
How it was run: (§1)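 Human tumour cell lines from a standard 12-line panel encapsulated in polyvinylidene fluoride hollow fibres (500,000 Da exclusion), implanted intraperitoneally or subcutaneously in mice; drug given IP at 2.4 and 1.6 mg/kg/dose on days 1–4; fibres retrieved and viable cell mass determined day 5; T/C versus vehicle-only injected controls.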

SF-295 = assay: Antitumor activity against human SF295 cells implanted intraperitoneally in mouse assessed as inhibition of tumor cell growth at 1.6 to 2.4 mg/kg, ip administered on day 1 to 4 measured on day 5 by hollow fiber assay; how it was run: as §1
U-251 = assay: Antitumor activity against human U251 cells implanted intraperitoneally in mouse assessed as inhibition of tumor cell growth at 1.6 to 2.4 mg/kg, ip administered on day 1 to 4 measured on day 5 by hollow fiber assay; how it was run: as §1
COLO 205 = assay: Antitumor activity against human COLO205 cells implanted intraperitoneally in mouse assessed as inhibition of tumor cell growth at 1.6 to 2.4 mg/kg, ip administered on day 1 to 4 measured on day 5 by hollow fiber assay; how it was run: as §1
SW-620 = assay: Antitumor activity against human SW620 cells implanted intraperitoneally in mouse assessed as inhibition of tumor cell growth at 1.6 to 2.4 mg/kg, ip administered on day 1 to 4 measured on day 5 by hollow fiber assay; how it was run: as §1
LOX IMVI = assay: Antitumor activity against human LOXIMVI cells implanted intraperitoneally in mouse assessed as inhibition of tumor cell growth at 1.6 to 2.4 mg/kg, ip administered on day 1 to 4 measured on day 5 by hollow fiber assay; how it was run: as §1
MDA-MB-435 = assay: Antitumor activity against human MDA-MB-435 cells implanted intraperitoneally in mouse assessed as inhibition of tumor cell growth at 1.6 to 2.4 mg/kg, ip administered on day 1 to 4 measured on day 5 by hollow fiber assay; how it was run: as §1
UACC-62 = assay: Antitumor activity against human UACC62 cells implanted intraperitoneally in mouse assessed as inhibition of tumor cell growth at 1.6 to 2.4 mg/kg, ip administered on day 1 to 4 measured on day 5 by hollow fiber assay; how it was run: as §1
NCI-H23 = assay: Antitumor activity against human NCI-H23 cells implanted intraperitoneally in mouse assessed as inhibition of tumor cell growth at 1.6 to 2.4 mg/kg, ip administered on day 1 to 4 measured on day 5 by hollow fiber assay; how it was run: as §1
NCI-H522 = assay: Antitumor activity against human NCI-H522 cells implanted intraperitoneally in mouse assessed as inhibition of tumor cell growth at 1.6 to 2.4 mg/kg, ip administered on day 1 to 4 measured on day 5 by hollow fiber assay; how it was run: as §1
Homo sapiens = assay: Antitumor activity against human OVRAC3 cells implanted intraperitoneally in mouse assessed as inhibition of tumor cell growth at 1.6 to 2.4 mg/kg, ip administered on day 1 to 4 measured on day 5 by hollow fiber assay; how it was run: as §1
OVCAR-5 = assay: Antitumor activity against human OVCAR5 cells implanted intraperitoneally in mouse assessed as inhibition of tumor cell growth at 1.6 to 2.4 mg/kg, ip administered on day 1 to 4 measured on day 5 by hollow fiber assay; how it was run: as §1

Measured: TGI

C/C=C1\NC(=O)[C@H]2CSSCC/C=C/[C@H](CC(=O)N[C@H](C(C)C)C(=O)N2)OC(=O)[C@H](C(C)C)NC1=O
active: all assays above

— ChEMBL document CHEMBL1833805, “Histone deacetylase inhibitors from Burkholderia thailandensis” (2011)
